Measured values as given in ChEMBL document CHEMBL1145020, “Synthesis and structure-activity relationships of 6,7-disubstituted 4-anilinoquinoline-3-carbonitriles. The design of an orally active, irreversible inhibitor of the tyrosine kinase activity of the epidermal growth factor receptor (EGFR) and the human epidermal growth factor receptor-2 (HER-2)” (J Med Chem, 2003).

Columns and labels:
[1] = target: Receptor tyrosine-protein kinase erbB-2 (Homo sapiens, UniProt P04626); assay: Concentration required to inhibit autophosphorylation of cytoplasmic domain of human epidermal growth factor receptor-2
SW-620 = assay: Concentration required to inhibit growth of human carcinoma colon (SW620) cell line; assay type: functional, cell-based
[2] = Concentration required to inhibit growth of human carcinoma breast (SKBR3) cell line; assay type: functional; settings: SK-BR-3
Summary of the method: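 Cell growth inhibition measured from dose–response curves at five concentrations. […] Reported values average at least two determinations.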

A-431 = assay: Concentration required to inhibit growth of human carcinoma epidermoid (A431) cell line; assay type: functional, cell-based
[3] = target: Epidermal growth factor receptor (Homo sapiens, UniProt P00533)
Epidermal growth factor receptor, sequence (P00533 whole entry): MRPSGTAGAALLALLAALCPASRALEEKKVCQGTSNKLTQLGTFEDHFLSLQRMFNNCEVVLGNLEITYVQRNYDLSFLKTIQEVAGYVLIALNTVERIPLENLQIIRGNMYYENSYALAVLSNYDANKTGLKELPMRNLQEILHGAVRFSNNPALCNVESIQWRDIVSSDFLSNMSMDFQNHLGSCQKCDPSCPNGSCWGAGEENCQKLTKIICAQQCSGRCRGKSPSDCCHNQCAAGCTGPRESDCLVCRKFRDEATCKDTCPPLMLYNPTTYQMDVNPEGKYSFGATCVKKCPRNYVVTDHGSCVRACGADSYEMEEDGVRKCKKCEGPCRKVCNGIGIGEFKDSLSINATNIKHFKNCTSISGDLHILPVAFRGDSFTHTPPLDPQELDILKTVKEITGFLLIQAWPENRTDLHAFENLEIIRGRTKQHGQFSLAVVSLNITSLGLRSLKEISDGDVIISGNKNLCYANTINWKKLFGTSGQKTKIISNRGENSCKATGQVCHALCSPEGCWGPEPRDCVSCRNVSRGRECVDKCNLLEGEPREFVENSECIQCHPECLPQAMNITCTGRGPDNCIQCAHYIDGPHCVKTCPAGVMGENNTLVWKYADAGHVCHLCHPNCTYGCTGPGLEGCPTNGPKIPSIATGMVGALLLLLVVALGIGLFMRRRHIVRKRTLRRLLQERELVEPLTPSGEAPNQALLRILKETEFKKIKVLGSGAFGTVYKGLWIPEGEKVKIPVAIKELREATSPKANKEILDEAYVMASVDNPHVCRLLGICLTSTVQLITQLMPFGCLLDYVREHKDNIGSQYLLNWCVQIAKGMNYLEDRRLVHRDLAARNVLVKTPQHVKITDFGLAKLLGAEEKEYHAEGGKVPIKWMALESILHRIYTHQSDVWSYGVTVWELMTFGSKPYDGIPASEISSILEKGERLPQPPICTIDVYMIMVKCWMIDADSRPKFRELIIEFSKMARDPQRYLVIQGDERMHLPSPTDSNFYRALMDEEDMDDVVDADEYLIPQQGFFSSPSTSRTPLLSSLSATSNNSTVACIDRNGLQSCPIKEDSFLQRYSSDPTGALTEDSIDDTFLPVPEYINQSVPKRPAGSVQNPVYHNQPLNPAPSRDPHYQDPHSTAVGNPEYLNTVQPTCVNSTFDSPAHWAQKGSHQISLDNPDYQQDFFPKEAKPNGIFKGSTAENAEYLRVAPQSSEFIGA

Receptor tyrosine-protein kinase erbB-2, sequence (P04626 whole entry, the tested form may be a part): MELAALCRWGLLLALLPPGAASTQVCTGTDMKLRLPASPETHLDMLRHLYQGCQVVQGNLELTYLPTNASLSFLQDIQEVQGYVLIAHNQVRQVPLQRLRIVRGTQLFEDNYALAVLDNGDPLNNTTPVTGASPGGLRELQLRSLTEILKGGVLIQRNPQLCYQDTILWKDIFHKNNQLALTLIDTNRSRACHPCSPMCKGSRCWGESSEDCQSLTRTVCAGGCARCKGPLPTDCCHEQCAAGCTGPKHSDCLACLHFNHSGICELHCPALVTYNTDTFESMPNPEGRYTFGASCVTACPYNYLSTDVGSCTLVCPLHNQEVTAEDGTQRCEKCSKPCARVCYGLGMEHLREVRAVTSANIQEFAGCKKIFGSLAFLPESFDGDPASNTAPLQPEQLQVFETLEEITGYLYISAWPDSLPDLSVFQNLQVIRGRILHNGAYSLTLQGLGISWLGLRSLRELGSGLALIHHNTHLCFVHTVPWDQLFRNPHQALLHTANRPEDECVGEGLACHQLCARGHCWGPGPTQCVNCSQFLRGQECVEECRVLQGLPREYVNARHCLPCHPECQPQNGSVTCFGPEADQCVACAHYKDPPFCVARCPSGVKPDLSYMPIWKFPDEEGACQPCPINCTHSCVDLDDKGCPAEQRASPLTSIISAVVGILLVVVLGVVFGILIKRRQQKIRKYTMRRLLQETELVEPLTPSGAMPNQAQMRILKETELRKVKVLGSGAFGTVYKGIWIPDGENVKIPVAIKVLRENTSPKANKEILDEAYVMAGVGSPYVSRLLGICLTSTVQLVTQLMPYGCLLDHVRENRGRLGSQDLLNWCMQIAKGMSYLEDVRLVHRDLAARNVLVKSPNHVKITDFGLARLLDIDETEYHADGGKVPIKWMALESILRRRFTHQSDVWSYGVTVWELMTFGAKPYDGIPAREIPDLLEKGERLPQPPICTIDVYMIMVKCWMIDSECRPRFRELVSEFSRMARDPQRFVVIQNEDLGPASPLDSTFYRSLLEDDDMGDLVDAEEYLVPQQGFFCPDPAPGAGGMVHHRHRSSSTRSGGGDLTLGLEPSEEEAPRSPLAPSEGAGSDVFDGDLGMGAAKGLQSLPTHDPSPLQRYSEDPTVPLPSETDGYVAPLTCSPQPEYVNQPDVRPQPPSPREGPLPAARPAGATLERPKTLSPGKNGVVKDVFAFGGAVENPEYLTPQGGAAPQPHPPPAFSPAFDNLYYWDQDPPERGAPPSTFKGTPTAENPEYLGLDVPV

| Compound | IC50 [1] | IC50 (SW-620) | IC50 (A-431) | IC50 [3] | IC50 [2] |
| --- | --- | --- | --- | --- | --- |
| C/C=C/C(=O)Nc1cc2c(Nc3ccc(F)c(Cl)c3)c(C#N)cnc2cc1OCC | 21.5 µM | – | – | – | 0.17 µM |
| COc1cc2ncc(C#N)c(Nc3ccc(F)c(Cl)c3)c2cc1NC(=O)/C=C/C(C)N1CCOCC1 (stereo not drawn) | 34 µM | 4.94 µM | – | – | 0.2 µM |
| C/C=C/C(=O)Nc1ccc2ncc(C#N)c(Nc3cccc(Br)c3)c2c1 | – | 12.3 µM | 4.4 µM | – | 10.1 µM |
| C=CC(=O)Nc1cc2c(Nc3cccc(Br)c3)c(C#N)cnc2cc1OC | 4.68 µM | 1.88 µM | 0.31 µM | – | 0.12 µM |
| CCOc1cc2ncc(C#N)c(Nc3cccc(Br)c3)c2cc1NC(=O)/C=C/CN1CCOCC1 | 34 µM | 2.88 µM | – | – | 0.07 µM |
| N#Cc1cnc2ccc(NC(=O)/C=C/CN3CCOCC3)cc2c1Nc1ccc(F)c(Cl)c1 | 8.74 µM | 6.33 µM | – | – | 0.22 µM |
| N#Cc1cnc2ccc(NC(=O)C#CCN3CCSCC3)cc2c1Nc1cccc(Br)c1 | 1.04 µM | 0.35 µM | 0.1 µM | 0.55 µM | 0.07 µM |
| COc1cc2ncc(C#N)c(Nc3cccc(Br)c3)c2cc1NC(=O)/C=C/CN1CCOCC1 | 34.1 µM | 5.38 µM | – | – | 0.12 µM |
| COc1cc2ncc(C#N)c(Nc3ccc(F)c(Cl)c3)c2cc1NC(=O)/C=C/C(C)N(C)C (stereo not drawn) | 11.8 µM | 1.13 µM | – | – | 0.19 µM |
| COc1cc(NC(=O)/C=C/CN(C)C)cc2c(Nc3cccc(Br)c3)c(C#N)cnc12 | 9.35 µM | 8.97 µM | 2.52 µM | 2.88 µM | 2.52 µM |
| CCN(CC)C(C)/C=C/C(=O)Nc1cc2c(Nc3ccc(F)c(Cl)c3)c(C#N)cnc2cc1OC (stereo not drawn) | 9.58 µM | 0.88 µM | – | – | 0.31 µM |
| COc1cc(NC(=O)/C=C/CN2CCOCC2)cc2c(Nc3cccc(Br)c3)c(C#N)cnc12 | 23.6 µM | 9.57 µM | – | – | 2.66 µM |
| COc1cc2ncc(C#N)c(Nc3ccc(F)c(Cl)c3)c2cc1NC(=O)/C=C/CN1CCOCC1 | 31.4 µM | 6.67 µM | – | – | 0.11 µM |
| CCN(CC)C/C=C/C(=O)Nc1cc2c(Nc3ccc(F)c(Cl)c3)c(C#N)cnc2cc1OC | 7.8 µM | 0.66 µM | – | – | 0.05 µM |
| CCOc1cc2ncc(C#N)c(Nc3ccc(F)c(Cl)c3)c2cc1NC(=O)/C=C/CN(C)C [PELITINIB] | – | – | – | – | 0.01 µM |
| COc1cc2ncc(C#N)c(Nc3cccc(Br)c3)c2cc1NC(=O)/C=C/CN(C)C | 5.66 µM | 1.17 µM | 0.14 µM | 0.79 µM | 0.03 µM |

Now from value to compound, other results behind:

| IC50 [1] | IC50 (SW-620) | IC50 (A-431) | IC50 [3] | Compound | IC50 [2] |
| --- | --- | --- | --- | --- | --- |
| 4.49 µM | 0.91 µM | – | – | COc1cc2ncc(C#N)c(Nc3ccc(F)c(Cl)c3)c2cc1NC(=O)/C=C/CN(C)C | 0.04 µM |
| 1.22 µM | 4.14 µM | 1.2 µM | 0.15 µM | COC[C@@H]1CCCN1CC#CC(=O)Nc1ccc2ncc(C#N)c(Nc3cccc(Br)c3)c2c1 | 0.54 µM |
| 4.16 µM | 5.48 µM | 0.45 µM | 0.31 µM | CN(C)C/C=C/C(=O)Nc1ccc2ncc(C#N)c(Nc3cccc(Br)c3)c2c1 | 0.18 µM |
| 3.87 µM | 12.3 µM | 5.03 µM | 0.94 µM | CC#CC(=O)Nc1ccc2ncc(C#N)c(Nc3cccc(Br)c3)c2c1 | 5.5 µM |
| 4.39 µM | 0.49 µM | – | – | C=C(CN1CCOCC1)C(=O)Nc1ccc2ncc(C#N)c(Nc3ccc(F)c(Cl)c3)c2c1 | 0.22 µM |
| 0.18 µM | 0.3 µM | 0.11 µM | 0.09 µM | COc1cc2ncc(C#N)c(Nc3cccc(Br)c3)c2cc1NC(=O)C#CCN(C)C | 0.12 µM |
| 0.37 µM | 0.4 µM | 0.24 µM | 0.13 µM | CCCN(CC#CC(=O)Nc1ccc2ncc(C#N)c(Nc3cccc(Br)c3)c2c1)CCC | 0.08 µM |
| 1.63 µM | 3.38 µM | 0.36 µM | 0.59 µM | C=CC(=O)Nc1ccc2ncc(C#N)c(Nc3cccc(Br)c3)c2c1 | 0.44 µM |
| 1.21 µM | 0.32 µM | 0.18 µM | 0.56 µM | C=C(CN(C)C)C(=O)Nc1cc2c(Nc3ccc(F)c(Cl)c3)c(C#N)cnc2cc1OCC | 0.09 µM |
| 0.3 µM | 0.52 µM | 0.28 µM | 0.96 µM | COCC#CC(=O)Nc1ccc2ncc(C#N)c(Nc3cccc(Br)c3)c2c1 | 0.35 µM |
| 2.97 µM | 1.15 µM | – | – | CCOc1cc2ncc(C#N)c(Nc3cccc(Br)c3)c2cc1NC(=O)/C=C/CN(C)C | 0.03 µM |
| 1.95 µM | 0.88 µM | 0.15 µM | 0.65 µM | CN(C)C/C=C/C(=O)Nc1ccc2ncc(C#N)c(Nc3ccc(F)c(Cl)c3)c2c1 | 0.05 µM |
| 4.13 µM | 1.46 µM | – | – | CN(C)C/C=C/C(=O)Nc1cc2c(Nc3ccc(F)c(Cl)c3)c(C#N)cnc2cc1OC(F)(F)F | 0.3 µM |
| 0.45 µM | 0.34 µM | 0.27 µM | 0.93 µM | COCCOCC#CC(=O)Nc1ccc2ncc(C#N)c(Nc3cccc(Br)c3)c2c1 | 0.39 µM |
| 0.32 µM | 0.25 µM | 0.14 µM | – | CC(C)N(CC#CC(=O)Nc1ccc2ncc(C#N)c(Nc3cccc(Br)c3)c2c1)C(C)C | 0.04 µM |
| 2.12 µM | 7.58 µM | 5.12 µM | 0.91 µM | CC#CC(=O)Nc1cc2c(Nc3cccc(Br)c3)c(C#N)cnc2cc1OC | 8.36 µM |
| 0.38 µM | 1.77 µM | 0.73 µM | 0.79 µM | COCC#CC(=O)Nc1cc2c(Nc3cccc(Br)c3)c(C#N)cnc2cc1OC | 0.29 µM |
